Test results published in ChEMBL document CHEMBL4680191, “Discovery of novel akt1 inhibitor induces autophagy associated death in hepatocellular carcinoma cells” (Eur J Med Chem, 2020).
Calls of active or inactive are those of the source. The calls are words filed in the database; no cut-off is given here.

Columns and labels:
[1] = tested on: RAC-gamma serine/threonine-protein kinase (Homo sapiens), Q9Y243 [S472D]; assay: Inhibition of full length human Akt3 S472D mutant assessed as remaining activity at 1 uM using GRPRTSSFAEGKK as substrate incubated for 40 mins by scintillation counting method relative to control
Summary of the method: (§1)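 Eurofins KinaseProfiler kinase assay on human Akt1, Akt2 and Akt3. Compounds were tested at 1 µM. Residual kinase activity is reported as % of control.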

[2] = organism: Homo sapiens; assay: Inhibition of full length human Akt1 […] mutant assessed as remaining activity at 1 uM using GRPRTSSFAEGKK as substrate incubated for 40 mins by scintillation counting method relative to control; summary of the method: as §1
[3] = tested on: RAC-beta serine/threonine-protein kinase (Homo sapiens), P31751 [S474D]; assay: Inhibition of full length human Akt2 S474D mutant assessed as remaining activity at 1 uM using GRPRTSSFAEGKK as substrate incubated for 40 mins by scintillation counting method relative to control; summary of the method: as §1
[4] = biological target: cAMP-dependent protein kinase catalytic subunit alpha (Homo sapiens) (UniProt P17612); assay: Inhibition of full length human PKAcalpha assessed as remaining activity at 1 uM using LRRASLG as substrate incubated for 40 mins by scintillation counting method relative to control
Summary of the method: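 Run as an outsourced KinaseProfiler service, with human PKA and Akt1, Akt2 and Akt3 in the same panel. Each compound was tested at a single 1 µM concentration, and the result is reported as kinase activity remaining, as a percentage of control.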

[5] = Inhibition of full length human Akt1 […] mutant using GRPRTSSFAEGKK as substrate incubated for 40 mins by scintillation counting method
Summary of the method: (§2)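 Eurofins KinaseProfiler enzymatic assay on human Akt isoforms. IC50 values are the mean of at least three independent replicates ± standard deviation.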

[6] = tested on: SMMC-7721; assay: Cytotoxicity against human SMMC-7721 cells assessed as reduction in cell viability by MTT assay; format: functional, cell-based
Summary of the method: (§3)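 Hepatoma cells were grown in DMEM with 10% FBS and streptomycin, then treated with compounds. Viability was read by MTT.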

[7] = biological target: RAC-gamma serine/threonine-protein kinase (Homo sapiens, UniProt Q9Y243, S472D); assay: Inhibition of full length human Akt3 S472D mutant using GRPRTSSFAEGKK as substrate incubated for 40 mins by scintillation counting method; summary of the method: as §2
[8] = tested on: Huh-7; assay: Cytotoxicity against human Huh-7 cells assessed as reduction in cell viability by MTT assay; format: functional, cell-based; summary of the method: as §3
[9] = tested on: HepG2; assay: Cytotoxicity against human HepG2 cells assessed as reduction in cell viability by MTT assay; format: functional, cell-based; summary of the method: as §3
[10] = tested on: Hep 3B2; assay: Cytotoxicity against human Hep3B cells assessed as reduction in cell viability by MTT assay; format: functional, cell-based; summary of the method: as §3
[11] = tested on: Huh-7; assay: Induction of autophagy flux arrest in human Huh-7 cells assessed as reduction in LC3 by immunofluorescence staining based assay; format: functional, cell-based
Summary of the method: (§4)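 Huh-7 cells with or without 0.2 µM compound were immunofluorescently co-stained for LC3 (autophagosome) and LAMP1 (lysosome). Co-localization was assessed by fluorescence imaging.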

[12] = tested on: Huh-7; assay: Induction of autophagy flux arrest in human Huh-7 cells assessed as reduction in LAMP1 by immunofluorescence staining based assay; format: functional, cell-based; summary of the method: as §4

Sequence of RAC-gamma serine/threonine-protein kinase (Q9Y243 2-479 S472D limits assumed): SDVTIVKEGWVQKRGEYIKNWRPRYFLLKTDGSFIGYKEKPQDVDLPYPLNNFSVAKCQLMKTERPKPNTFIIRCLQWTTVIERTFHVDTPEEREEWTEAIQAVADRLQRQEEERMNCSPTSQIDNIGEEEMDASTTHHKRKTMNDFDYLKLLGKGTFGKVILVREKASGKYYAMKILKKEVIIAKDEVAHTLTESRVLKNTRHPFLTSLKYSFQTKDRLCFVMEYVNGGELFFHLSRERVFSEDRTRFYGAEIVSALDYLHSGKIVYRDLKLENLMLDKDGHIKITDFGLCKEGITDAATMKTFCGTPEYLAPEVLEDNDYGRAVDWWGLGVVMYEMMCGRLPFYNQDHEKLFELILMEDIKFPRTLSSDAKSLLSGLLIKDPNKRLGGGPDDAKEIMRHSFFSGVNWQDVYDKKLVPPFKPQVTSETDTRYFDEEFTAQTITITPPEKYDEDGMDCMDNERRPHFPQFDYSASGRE
Sequence of RAC-beta serine/threonine-protein kinase (Homo sapiens), P31751 [S474D] (P31751 whole entry S474D): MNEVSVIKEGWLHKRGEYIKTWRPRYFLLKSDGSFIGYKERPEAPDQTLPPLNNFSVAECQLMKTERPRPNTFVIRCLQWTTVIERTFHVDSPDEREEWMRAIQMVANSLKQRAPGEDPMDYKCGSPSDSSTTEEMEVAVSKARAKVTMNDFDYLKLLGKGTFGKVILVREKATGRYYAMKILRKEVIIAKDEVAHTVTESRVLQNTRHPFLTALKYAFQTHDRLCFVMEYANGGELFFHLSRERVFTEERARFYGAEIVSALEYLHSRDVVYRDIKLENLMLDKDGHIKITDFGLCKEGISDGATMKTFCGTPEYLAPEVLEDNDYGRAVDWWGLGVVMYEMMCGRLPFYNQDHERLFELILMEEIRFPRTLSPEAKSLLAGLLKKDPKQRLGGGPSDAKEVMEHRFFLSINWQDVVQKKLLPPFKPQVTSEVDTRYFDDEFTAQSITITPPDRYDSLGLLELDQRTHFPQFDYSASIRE
Sequence of RAC-gamma serine/threonine-protein kinase (Homo sapiens), Q9Y243 [S472D] (Q9Y243 whole entry S472D): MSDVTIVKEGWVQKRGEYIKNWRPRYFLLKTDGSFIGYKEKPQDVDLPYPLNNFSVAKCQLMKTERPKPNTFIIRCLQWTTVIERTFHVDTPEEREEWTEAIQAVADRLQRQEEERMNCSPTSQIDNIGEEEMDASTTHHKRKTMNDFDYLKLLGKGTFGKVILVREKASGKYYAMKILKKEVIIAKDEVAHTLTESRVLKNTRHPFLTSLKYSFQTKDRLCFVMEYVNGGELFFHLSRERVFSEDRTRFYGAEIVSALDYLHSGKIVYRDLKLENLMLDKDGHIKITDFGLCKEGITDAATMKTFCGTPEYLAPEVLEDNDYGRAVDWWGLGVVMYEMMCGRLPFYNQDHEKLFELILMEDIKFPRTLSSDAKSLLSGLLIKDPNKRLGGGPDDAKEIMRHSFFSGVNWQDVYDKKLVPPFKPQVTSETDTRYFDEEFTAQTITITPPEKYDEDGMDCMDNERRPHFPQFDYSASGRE

| SMILES | Activity [1] [%] | Activity [2] [%] | Activity [3] [%] | Activity [4] [%] | IC50 [5] [nM] | IC50 [7] [nM] | IC50 [6] [nM] | IC50 [8] [nM] | IC50 [9] [nM] | IC50 [10] [nM] | Activity [11] | Activity [12] |
| --- | --- | --- | --- | --- | --- | --- | --- | --- | --- | --- | --- | --- |
| CC(C)NCC(C(=O)N1CCN(c2ncnc3sc4c(c23)CCN(C)C4)CC1)c1ccc(Cl)cc1 (stereo not given) | 69 | 50 | 91 | 72 | – | – | – | – | – | – | – | – |
| CC(C)NCC(C(=O)N1CCN(c2ncnc3sc4c(c23)CCCC4)CC1)c1ccc(Cl)cc1 (stereo not given) | 63 | 55 | 72 | 78 | – | – | – | – | – | – | – | – |
| CC(C)NCC(C(=O)N1CCN(c2ncnc3sc4c(c23)CCN(C(=O)N(C)C)C4)CC1)c1ccc(Cl)cc1 (stereo not given) | 87 | 86 | 95 | 80 | – | – | – | – | – | – | – | – |
| CC(C)NCC(C(=O)N1CCN(c2ncnc3sc4c(c23)CCOC4)CC1)c1ccc(Cl)cc1 (stereo not given) | 77 | 78 | 81 | 78 | – | – | – | – | – | – | – | – |
| CN1CCc2c(sc3ncnc(N4CCN(C(=O)C(CNC5CCCC5)c5ccc(Cl)cc5)CC4)c23)C1 (stereo not given) | 76 | 82 | 81 | 82 | – | – | – | – | – | – | – | – |
| CC(C)NCC(C(=O)N1CCN(c2ncnc3sc4c(c23)CCN(C)C4)CC1)c1ccccc1Cl (stereo not given) | 76 | 96 | 83 | 86 | – | – | – | – | – | – | – | – |
| CC(C)NCC(C(=O)N1CCN(c2ncnc3sc4c(c23)CCN(C)C4)CC1)c1ccc(F)cc1 (stereo not given) | 87 | 88 | 111 | 97 | – | – | – | – | – | – | – | – |
| CCCCNCC(C(=O)N1CCN(c2ncnc3sc4c(c23)CCC4)CC1)c1ccc(Cl)cc1 (stereo not given) | 15 | 1 | 56 | 37 | 166 | 137 | 1350 | 367 | 914 | 833 | – | – |
| CC(C)NCC(C(=O)N1CCN(c2ncnc3sc4c(c23)CCC4)CC1)c1ccc(Br)cc1 (stereo not given) | 20 | 1 | 67 | 23 | 39 | 95 | 521 | 112 | 202 | 228 | – | – |
| CN1CCc2c(sc3ncnc(N4CCN(C(=O)C(CNC5CCCCC5)c5ccc(Cl)cc5)CC4)c23)C1 (stereo not given) | 69 | 84 | 88 | 95 | – | – | – | – | – | – | – | – |
| COc1ccc(C(CNC(C)C)C(=O)N2CCN(c3ncnc4sc5c(c34)CCC5)CC2)cc1 (stereo not given) | 42 | 18 | 86 | 66 | – | – | – | – | – | – | – | – |
| O=C(C(CNC1CCCCC1)c1ccc(Cl)cc1)N1CCN(c2ncnc3sc4c(c23)CCC4)CC1 (stereo not given) | 11 | 1 | 51 | 29 | 51 | 45 | 978 | 159 | 386 | 294 | – | – |
| CCNCC(C(=O)N1CCN(c2ncnc3sc4c(c23)CCN(C)C4)CC1)c1ccc(Cl)cc1 (stereo not given) | 74 | 95 | 107 | 91 | – | – | – | – | – | – | – | – |
| CC(C)NCC(C(=O)N1CCN(c2ncnc3sc4c(c23)CCN(C(C)C)C4)CC1)c1ccc(Cl)cc1 (stereo not given) | 78 | 76 | 81 | 84 | – | – | – | – | – | – | – | – |
| COc1ccc(C(CNC(C)C)C(=O)N2CCN(c3ncnc4sc5c(c34)CCN(C)C5)CC2)cc1 (stereo not given) | 76 | 81 | 78 | 95 | – | – | – | – | – | – | – | – |
| CC(C)NCC(C(=O)N1CCN(c2ncnc3sc4c(c23)CCC4)CC1)c1ccc(Cl)cc1 (stereo not given) | 19 | 11 | 57 | 45 | – | – | – | – | – | – | – | – |
| CCCCNCC(C(=O)N1CCN(c2ncnc3sc4c(c23)CCN(C)C4)CC1)c1ccc(Cl)cc1 (stereo not given) | 84 | 81 | 93 | 81 | – | – | – | – | – | – | – | – |

Continued, in another order:

| Activity [1] [%] | Activity [2] [%] | Activity [3] [%] | Activity [4] [%] | IC50 [5] [nM] | IC50 [7] [nM] | SMILES | IC50 [6] [nM] | IC50 [8] [nM] | IC50 [9] [nM] | IC50 [10] [nM] | Activity [11] | Activity [12] |
| --- | --- | --- | --- | --- | --- | --- | --- | --- | --- | --- | --- | --- |
| 72 | 69 | 86 | 88 | – | – | CC(C)NCC(C(=O)N1CCN(c2ncnc3sc4c(c23)CCN(C)C4)CC1)c1ccc(Br)cc1 (stereo not given) | – | – | – | – | – | – |
| 71 | 73 | 82 | 87 | – | – | CCN1CCc2c(sc3ncnc(N4CCN(C(=O)C(CNC(C)C)c5ccc(Cl)cc5)CC4)c23)C1 (stereo not given) | – | – | – | – | – | – |
| 70 | 77 | 71 | 92 | – | – | CC(C)NCC(C(=O)N1CCN(c2ncnc3sc4c(c23)CCN(C2CC2)C4)CC1)c1ccc(Cl)cc1 (stereo not given) | – | – | – | – | – | – |
| 79 | 75 | 89 | 88 | – | – | CCCN1CCc2c(sc3ncnc(N4CCN(C(=O)C(CNC(C)C)c5ccc(Cl)cc5)CC4)c23)C1 (stereo not given) | – | – | – | – | – | – |
| 45 | 26 | 104 | 77 | – | – | CC(C)NCC(C(=O)N1CCN(c2ncnc3sc4c(c23)CCC4)CC1)c1ccc(F)cc1 (stereo not given) | – | – | – | – | – | – |
| 21 | 1 | 58 | 31 | 125 | 101 | CCNCC(C(=O)N1CCN(c2ncnc3sc4c(c23)CCC4)CC1)c1ccc(Cl)cc1 (stereo not given) | 1250 | 283 | 580 | 541 | – | – |
| – | – | – | – | 19 | – | CC(C)NC[C@@H](C(=O)N1CCN(c2ncnc3c2[C@H](C)C[C@H]3O)CC1)c1ccc(Cl)cc1 [IPATASERTIB] | 661 | 167 | 268 | 389 | Active | Active |
| 92 | 88 | 101 | 95 | – | – | CC(C)NCC(C(=O)N1CCN(c2ncnc3sc4c(c23)CCC4)CC1)c1ccccc1Cl (stereo not given) | – | – | – | – | – | – |
| 71 | 71 | 77 | 80 | – | – | CC(C)NCC(C(=O)N1CCN(c2ncnc3sc4c(c23)CCN(Cc2ccccc2)C4)CC1)c1ccc(Cl)cc1 (stereo not given) | – | – | – | – | – | – |
| 73 | 78 | 73 | 90 | – | – | Cc1ccc(C(CNC(C)C)C(=O)N2CCN(c3ncnc4sc5c(c34)CCN(C)C5)CC2)cc1 (stereo not given) | – | – | – | – | – | – |
